In ChEMBL document CHEMBL4014326, “Discovery of an Orally Bioavailable Benzimidazole Diacylglycerol Acyltransferase 1 (DGAT1) Inhibitor That Suppresses Body Weight Gain in Diet-Induced Obese Dogs and Postprandial Triglycerides in Humans” (J Med Chem, 2017):
In brackets after ≈: the same amount, converted by molar mass. Activity calls are given as the source filed them. No cut-off for these calls is given here.

Columns and labels:
[1] = Half life in Sprague-Dawley rat at 1 mg/kg, iv by LC/MS/MS analysis; type: ADME, organism-based; conditions: in vivo
How it was run: (§1)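 Male Sprague-Dawley rats, 200-300 g, dosed iv (n = 2) or po (n = 3) as solutions in NMP/PG or PEG400/ETPGS vehicles. Blood was taken from a jugular vein catheter at 0.083 (iv only), 0.25, 0.5, 1, 2, 4, 6 and 8 h into EDTA tubes, and plasma was analysed by LC-MS/MS. Values are means ± SD.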

[2] = AUC (0 to 8 hrs) in Sprague-Dawley rat at 5 mg/kg, po by LC/MS/MS analysis; type: ADME, organism-based; parameters: dose 5 mg/kg, time < 8 hr, route oral; conditions: in vivo; how it was run: as §1
[3] = Clearance in Sprague-Dawley rat at 1 mg/kg, iv by LC/MS/MS analysis; type: ADME, organism-based; conditions: in vivo; how it was run: as §1
[4] = molecular target: T1, Diacylglycerol O-acyltransferase 1 (Mus musculus, UniProt Q9Z2A7); experiment: Inhibition of DGTA1 in mouse C2C12 cells assessed as inhibition of triglyceride formation after 2 hrs by LC/MS/MS analysis; type: cell-based
T1 sequence (Q9Z2A7 whole entry): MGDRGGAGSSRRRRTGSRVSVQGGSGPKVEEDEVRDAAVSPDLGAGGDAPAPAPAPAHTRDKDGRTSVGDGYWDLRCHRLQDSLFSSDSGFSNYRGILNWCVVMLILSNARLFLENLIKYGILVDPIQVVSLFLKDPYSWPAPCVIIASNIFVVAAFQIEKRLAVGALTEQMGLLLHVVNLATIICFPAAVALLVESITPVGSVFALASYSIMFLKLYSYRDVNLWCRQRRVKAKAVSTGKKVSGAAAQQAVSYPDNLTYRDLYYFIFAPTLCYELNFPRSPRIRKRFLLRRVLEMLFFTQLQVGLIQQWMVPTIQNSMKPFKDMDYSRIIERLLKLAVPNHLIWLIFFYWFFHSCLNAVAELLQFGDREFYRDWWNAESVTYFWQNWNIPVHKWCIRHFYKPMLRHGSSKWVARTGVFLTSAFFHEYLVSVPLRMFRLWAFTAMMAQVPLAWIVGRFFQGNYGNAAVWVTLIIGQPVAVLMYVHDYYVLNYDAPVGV
How it was run: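 C2C12 cells were seeded in DMEM with 5 mM glucose and 10% FBS for 18 h at 37 °C. Medium was then replaced with DMEM, 5 mM glucose and 250 µM oleate-BSA plus inhibitor (0.5% DMSO final) for 2 h at 37 °C. Cells were extracted with butanol containing tripalmitolein internal standard and triglyceride was read by LC-MS/MS. An 11-point, 3-fold dose response was run in quadruplicate.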

[5] = Tmax in Sprague-Dawley rat 5 mg/kg, po by LC/MS/MS analysis; type: ADME, organism-based; conditions: in vivo; how it was run: as §1
[6] = Cmax in Sprague-Dawley rat at 5 mg/kg, po by LC/MS/MS analysis; type: ADME, organism-based; parameters: dose 5 mg/kg, route oral; conditions: in vivo; how it was run: as §1
[7] = Volume of distribution at steady state in Sprague-Dawley rat at 1 mg/kg, iv by LC/MS/MS analysis; type: ADME, organism-based; conditions: in vivo, read-out: Vdss; how it was run: as §1
[8] = Permeability across basolateral to apical side in human Caco2 cells; type: ADME, cell-based; conditions: Caco-2, read-out: permeability
How it was run: (§2)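 Caco-2 monolayer permeability was measured in the A-B and B-A directions, and the efflux ratio was taken as B-A/A-B.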

[9] = AUC (0 to 8 hrs) in Sprague-Dawley rat at 1mg/kg, iv by LC/MS/MS analysis; type: ADME, organism-based; parameters: time < 8 hr, dose 1 mg/kg, route intravenous; conditions: in vivo; how it was run: as §1
[10] = Oral bioavailability in Sprague-Dawley rat at 5 mg/kg by LC/MS/MS analysis; type: ADME, organism-based; conditions: in vivo; how it was run: as §1
[11] = Permeability across apical to basolateral side in human Caco2 cells; type: ADME, cell-based; conditions: Caco-2, read-out: permeability; how it was run: as §2
[12] = Drug level in human hepatocytes treated with [3H]-3-(4-(6-(5-(4-Methoxyphenyl)-1,3,4-oxadiazol-2-yl)-1H-benzo[d]imidazol-2-yl)-3,5-dimethylphenyl)-2,2-dimethylpropanoic acid at 12.5 uM after 18 hrs; type: ADME, cell-based, Hepatocyte
How it was run: (§3)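 [3H]-labelled compound (12.5 µM) was incubated for 18 h with rat, dog, monkey or human hepatocytes, and metabolites were profiled.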

[13] = Drug level in monkey hepatocytes treated with [3H]-3-(4-(6-(5-(4-Methoxyphenyl)-1,3,4-oxadiazol-2-yl)-1H-benzo[d]imidazol-2-yl)-3,5-dimethylphenyl)-2,2-dimethylpropanoic acid at 12.5 uM after 18 hrs; type: ADME, cell-based, Macaca mulatta, Hepatocyte; conditions: rhesus monkey; how it was run: as §3
[14] = Drug level in dog hepatocytes treated with [3H]-3-(4-(6-(5-(4-Methoxyphenyl)-1,3,4-oxadiazol-2-yl)-1H-benzo[d]imidazol-2-yl)-3,5-dimethylphenyl)-2,2-dimethylpropanoic acid at 12.5 uM after 18 hrs; type: ADME, cell-based, Canis lupus familiaris, Hepatocyte; how it was run: as §3
[15] = Drug level in rat hepatocytes treated with [3H]-3-(4-(6-(5-(4-Methoxyphenyl)-1,3,4-oxadiazol-2-yl)-1H-benzo[d]imidazol-2-yl)-3,5-dimethylphenyl)-2,2-dimethylpropanoic acid at 12.5 uM after 18 hrs; type: ADME, cell-based, Hepatocyte; how it was run: as §3
[16] = Protein binding in dog plasma at 5 mg/kg, po after 24 hrs; type: ADME, organism-based, Canis lupus familiaris; conditions: read-out: PPB (converted)
[17] = Plasma concentration in high fat diet-fed dog at 5 mg/kg, po qd administered via gavage measured after twenty-ninth dose; type: ADME, organism-based, Canis lupus familiaris
[18] = Plasma concentration in high fat diet-fed dog at 5 mg/kg, po administered via gelatin capsule after 90 mins
[19] = AUC (0 to 24 hrs) in dog plasma at 5 mg/kg, po after 24 hrs; type: ADME, organism-based, Canis lupus familiaris; parameters: time < 24 hr, dose 5 mg/kg, route oral
[20] = tested on: Canis familiaris; experiment: Antiobesity activity in high fat diet-fed dog assessed as reduction in body weight gain at 5 mg/kg, po qd administered via gelatin capsule after 21 days relative to vehicle control; parameters: scale not given: the % may be the effect or the level left
[21] = tested on: Plasma; experiment: Unbound concentration in dog plasma at 5 mg/kg, po after 24 hrs; type: ADME, organism-based, Canis lupus familiaris; conditions: in vivo
[22] = Tmax in Sprague-Dawley rat 3 mg/kg, po by LC/MS/MS analysis; type: ADME, organism-based; conditions: in vivo; how it was run: as §1
[23] = AUC (0 to 8 hrs) in Sprague-Dawley rat at 3 mg/kg, po by LC/MS/MS analysis; type: ADME, organism-based; parameters: dose 3 mg/kg, time < 8 hr, route oral; conditions: in vivo; how it was run: as §1
[24] = Solubility of the compound at pH 6.8 after 24 hrs; type: physicochemical; conditions: buffer
How it was run: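 Solubility was measured in pH 6.8 buffer after 24 h incubation.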

[25] = Cmax in Sprague-Dawley rat at 3 mg/kg, po by LC/MS/MS analysis; type: ADME, organism-based; parameters: dose 3 mg/kg, route oral; conditions: in vivo; how it was run: as §1
[26] = Oral bioavailability in Sprague-Dawley rat at 3 mg/kg by LC/MS/MS analysis; type: ADME, organism-based; conditions: in vivo; how it was run: as §1
[27] = tested on: Homo sapiens; experiment: Antiobesity activity in high fat-fed human assessed as suppression of postprandial plasma triglyceride level compound administered as single oral dose; type: functional
How it was run: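 Randomized, double-blind, placebo-controlled single ascending dose study in overweight or obese healthy adults aged 18-55. Single oral doses of 5-600 mg (n = 8 per dose) or placebo (n = 12) were given. About 1 h after dosing, subjects ate a ~1000 kcal, 55% fat test meal, and plasma triglycerides were compared against an untreated baseline meal test monitored for 9 h.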

[28] = organism: Rattus norvegicus; experiment: Antiobesity activity in rat assessed as suppression of postprandial triglyceride levels; type: functional
[29] = tested on: Canis familiaris; experiment: Antiobesity activity in fasted Beagle dog assessed as postprandial triglyceride AUC in plasma at 1 mg/kg administered via oral gavage prior to 30 mins of […] measured after 4 hrs (reference value: 35400 +/- 8863 mg/dL.min); type: functional, organism-based; parameters: dose 1 mg/kg, time < 4 hr; conditions: Canis lupus familiaris
[30] = Ratio of IC50 for DGTA1 in mouse C2C12 cells to IC50 for recombinant human His6-tagged DGAT1; type: cell-based
How it was run: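 Ratio of the C2C12 cellular IC50 to the enzymatic IC50. Enzyme assay: Sf9 membranes expressing human His6-DGAT1 with 50 µM diolein and 50 µM oleoyl-CoA in 50 mM HEPES pH 7.5, 5 mM MgCl2 and 10% ethanol, 30 min at room temperature. Triolein was read by LC-MS/MS, with a 10-point, 3-fold dose response run in duplicate.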

Cc1cc(CCC(=O)O)cc(C)c1-c1nc2ccc(C(=O)Nc3ccc4ccccc4n3)cc2[nH]1
half-life [1]: 102 min
AUC(0-t) at 8 h [2]: 0.405 µM·h
clearance [3]: 0.414 L/h/kg
IC50 [4]: 0.913 µM
Tmax [5]: 24 min
Cmax [6]: 0.333 µM
Vd [7]: 0.4 L/kg
Papp B→A [8]: 141 nm/s
AUC(0-t) at 8 h [9]: 5.23 µM·h
bioavailability [10]: 2%
Papp A→B [11]: 14 nm/s

COc1ccc(-c2nnc(-c3ccc4nc(-c5c(C)cc(CC(C)(C)C(=O)O[C@@H]6O[C@H](C(=O)O)[C@@H](O)[C@H](O)[C@H]6O)cc5C)[nH]c4c3)o2)cc1
Drug metabolism [12]: Metabolite_Detected
Drug metabolism [13]: Metabolite_Detected
Drug metabolism [14]: Metabolite_Detected
Drug metabolism [15]: Metabolite_Detected

COc1ccc(-c2nnc(-c3ccc4nc(-c5c(C)cc(CC(C)(C)C(=O)O)cc5C)[nH]c4c3)o2)cc1.[Na+]
fraction unbound at 24 h [16]: 0.009
concentration at 29 days [17]: 0.93 µM
concentration at 1.5 h [18]: 0.738 µM
AUC(0-t) at 24 h [19]: 5.27 µM·h
Activity [20]: 11%
Cp(f) [21]: 0.002 µM

Cc1cc(CC(C)(C)C(=O)O)cc(C)c1-c1nc2ccc(C(=O)Nc3ccc4ccccc4n3)cc2[nH]1
half-life [1]: 48 min
clearance [3]: 0.33 L/h/kg
IC50 [4]: 0.954 µM
Tmax [22]: 30 min
AUC(0-t) at 8 h [23]: 4.23 µM·h
Vd [7]: 0.4 L/kg
solubility at 24 h [24]: 8 µM (≈ 3.94 µg/mL)
Cmax [25]: 1.72 µM
bioavailability [26]: 23%
Papp B→A [8]: 124 nm/s
AUC(0-t) at 8 h [9]: 6.11 µM·h
Papp A→B [11]: 35 nm/s

COc1ccc(-c2nnc(-c3ccc4nc(-c5c(C)cc(CC(C)(C)C(=O)O)cc5C)[nH]c4c3)o2)cc1
Activity [27]: Dose-dependent effect
Activity [28]: Active
AUC [29]: 308000 ng·h/mL
Ratio IC50 [30]: 9

Cc1cc(CC(C)(C)C(=O)O)cc(C)c1-c1nc2ccc(-c3nnc(-c4ccc(O)cc4)o3)cc2[nH]1
Drug metabolism [12]: Metabolite_Detected
Drug metabolism [13]: Metabolite_Detected
Drug metabolism [14]: Metabolite_Detected
Drug metabolism [15]: Metabolite_Detected

COc1ccc(-c2nnc(-c3ccc4nc(-c5c(C)cc(CCC(=O)O)cc5C)[nH]c4c3)o2)cc1
half-life [1]: 96 min
clearance [3]: 1.26 L/h/kg
IC50 [4]: 0.181 µM
Tmax [22]: 30 min
AUC(0-t) at 8 h [23]: 0.103 µM·h
Vd [7]: 0.7 L/kg
Cmax [25]: 0.04 µM
bioavailability [26]: 2%
Papp B→A [8]: 92 nm/s
AUC(0-t) at 8 h [9]: 1.69 µM·h
Papp A→B [11]: 14 nm/s

Cc1cc(CCC(=O)O)cc(C)c1-c1nc2ccc(C(=O)Nc3ccc(C(C)(C)C)cc3)cc2[nH]1
Ratio IC50 [30]: 10
